Measured values reported in publication PMC11931566 (RSC Medicinal Chemistry, 2025).
Read-outs that look alike come from different tables or passages of the source.

Columns and labels:
58 cancer cell lines = experiment: Spectrum of anticancer activity, 58 cancer cell lines; assay type: cell-based, human; details: 10 μM
How it was run: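 Spectrum screen over 58 human cancer cell lines covering leukemia, CNS, prostate, breast, lung and other tumour types, run in the NCI-60 screen at the National Cancer Institute. % growth inhibition per line; counts of lines above 50% and above 100% inhibition, plus mean growth inhibition across the 58 lines.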

PARP = experiment: Western blot in A549 cells, PARP and cleaved PARP; assay type: cell-based, human; details: 24 h
[1] = system: normal human foetal lung fibroblast MRC-5 cell line; experiment: Selectivity against normal cells, MRC-5; assay type: cell-based; details: lung cancer cells rather than normal lung cells (MRC-5)
[2] = Selectivity against normal cells, MRC-5; assay type: cell-based, human; details: human, MRC-5 normal foetal lung fibroblast cells
CDK8 = experiment: Western blot in A549 cells, CDK8; assay type: cell-based, human; details: western blot (Fig. S1)
CDK2 = experiment: Western blot in A549 cells, CDK2; assay type: cell-based, human; details: 24 h
A549 cells [3] = experiment: Cell cycle distribution analysis; assay type: cell-based, human; details: 24 h, different concentrations
How it was run: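 A549 lung cancer cells were treated with several concentrations of test compound, stained with propidium iodide for DNA content, and analysed by flow cytometry. Fractions in G0/G1, S and G2/M phases were quantified.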

[4] = system: ovarian cancer cell lines; experiment: GI50 evaluation, ovarian cancer cell lines; assay type: cell-based, human; details: for GI50: Homo sapiens
How it was run: (§1)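 GI50 determined per human cancer cell line, grouped by tumour type, with a 3 μM cut-off applied. Per-panel average GI50 and range were calculated. Fold change was taken as the ratio of the average GI50 to that of a reference antitumor ether lipid.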

phospho-Rb (p-Rb) = experiment: Western blot in A549 cells, phospho-Rb; assay type: cell-based, human; details: 24 h
[5] = system: six CNS cancer cell lines; experiment: GI50 evaluation, CNS cancer cell lines; assay type: cell-based, human; details: for GI50: Homo sapiens
How it was run: as §1

H322M = experiment: Cell growth inhibition; assay type: cell-based; details: Homo sapiens, NCI-H322M, read-out: % growth inhibition, H322M
How it was run: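 Single-dose screen of non-small cell lung cancer lines (adenocarcinoma, metastatic adenocarcinoma, large cell and squamous carcinoma) with test compound at 10 μM. Read-out is % growth inhibition per cell line. Run as part of the NCI-60 human tumour cell line screen at the National Cancer Institute.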

[6] = system: two prostate cancer cell lines; experiment: GI50 evaluation, prostate cancer cell lines; assay type: cell-based, human; details: for GI50: Homo sapiens, read-out: calculated average GI50, prostate cancer
How it was run: as §1

CDK7 = experiment: Western blot in A549 cells, CDK7; assay type: cell-based, human; details: western blot (Fig. S1)
nine melanoma cell lines = experiment: GI50 evaluation, melanoma cell lines; assay type: cell-based, human; details: for GI50: Homo sapiens
How it was run: as §1

CDK6 = experiment: Western blot in A549 cells, CDK6; assay type: cell-based, human; details: 24 h
caspase 8 = experiment: Western blot in A549 cells, caspase 8; assay type: cell-based, human; details: 24 h
CDK1 = experiment: Western blot in A549 cells, CDK1; assay type: cell-based, human; details: western blot (Fig. S1)
A549 cells [7] = experiment: Annexin V-FITC/PI double staining analysis; assay type: cell-based, human; details: 48 h, different concentrations
How it was run: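 A549 cells were treated with several concentrations of test compound, stained with annexin-V and propidium iodide, and analysed by FACS. Live, early apoptotic, late apoptotic and necrotic populations were quantified as percentages.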

eight renal cancer cells = experiment: GI50 evaluation, renal cancer cells; assay type: cell-based, human; details: for GI50: Homo sapiens
How it was run: as §1

[8] = system: non-small cell lung cancer cell lines; experiment: Cell growth inhibition, panel of nine NSCLC cell lines; assay type: cell-based, human
How it was run: as §1

BAX = experiment: Western blot in A549 cells, BAX; assay type: cell-based, human; details: 24 h
CDK4 = experiment: Western blot in A549 cells, CDK4; assay type: cell-based, human; details: 24 h
[9] = system: seven colon cancer cell lines; experiment: GI50 evaluation, colon cancer cell lines; assay type: cell-based, human; details: for GI50: Homo sapiens
How it was run: as §1

cyclin D1 = experiment: Western blot in A549 cells, cyclin D1; assay type: cell-based, human; details: 24 h
ACHN = experiment: GI50 evaluation, ACHN renal cancer; assay type: cell-based, human; details: cut-off value of 3 μM
How it was run: as §1

HCT15 = experiment: GI50 evaluation, HCT15 colon adenocarcinoma; assay type: cell-based, human; details: cut-off value of 3 μM
How it was run: as §1

UO31 = experiment: GI50 evaluation, UO31 renal cancer; assay type: cell-based, human; details: cut-off value of 3 μM
How it was run: as §1

[10] = system: five breast cancer cell lines; experiment: GI50 evaluation, breast cancer cell lines; assay type: cell-based, human; details: for GI50: Homo sapiens, read-out: calculated average GI50, breast cancer
How it was run: as §1

COLO205 = experiment: GI50 evaluation, COLO205 colon cancer; assay type: cell-based; details: Homo sapiens, COLO 205, read-out: GI50, COLO205
How it was run: as §1

HCC2998 = experiment: GI50 evaluation, HCC2998 colon cancer; assay type: cell-based; details: Homo sapiens, HCC 2998, read-out: GI50, HCC2998
How it was run: as §1

[11] = system: four leukemic cancer cells; experiment: GI50 evaluation, leukemic cancer cells; assay type: cell-based, human; details: from average GI50
How it was run: as §1

[12] = read-out: GI50 range, ovarian cancer
[13] = read-out: calculated average GI50, ovarian cancer
[14] = read-out: GI50 range, CNS cancer
[15] = read-out: calculated average GI50, CNS cancer
[16] = read-out: calculated average GI50, melanoma
[17] = read-out: GI50 range, renal cancer
[18] = read-out: calculated average GI50, renal cancer
[19] = Homo sapiens, read-out: GI50 range, non-small cell lung cancer
[20] = Homo sapiens, read-out: calculated average GI50, non-small cell lung cancer
[21] = read-out: GI50 range, colon cancer
[22] = read-out: calculated average GI50, colon cancer

SMILES: CCCCCCCCCCCCCCCCCCOc1ccccc1CC(=O)OCC[N+](C)(C)C.[I-] [Compound 6]
- number of cell lines out of 58 inhibited by more than 50% (58 cancer cell lines): 50
- number of cell lines out of 58 inhibited by more than 100% (58 cancer cell lines): 9
- PARP cleavage (PARP): dose-dependent PARP cleavage
- selectivity index, average [1]: 10.31
- selectivity index, range [1]: 7.70–13.36
- GI50 [2]: 16700 nM
- CDK8 protein level (CDK8): no dose-dependent inhibition
- CDK2 protein level (CDK2): dose-dependent inhibition
- counts of cells in G0/G1 phase (A549 cells [3]): increased dose-dependently
- counts of cells in the S and G2/M phases (A549 cells [3]): decreased in a dose-dependent pattern
- GI50 [4, 12]: 650 to 9840 nM
- GI50 [4, 13]: 2640 nM
- fold increase compared to the potency of edelfosine, ovarian cancer ([4]; from average GI50): 9.5 fold
- formation of phospho-Rb (p-Rb) (phospho-Rb (p-Rb)): inhibited dose-dependently
- GI50 [5, 14]: 1230 to 2030 nM
- GI50 [5, 15]: 1590 nM
- inhibition at 10 µM (H322M): 33.5%
- GI50 [6]: 1600 nM
- fold increase compared to the potency of edelfosine, prostate cancer ([6]; from average GI50): 33.5 fold
- CDK7 protein level (CDK7): no dose-dependent inhibition
- GI50 (nine melanoma cell lines; read-out: GI50 range, melanoma): 1570 to 2340 nM
- GI50 (nine melanoma cell lines; [16]): 1730 nM
- CDK6 protein level (CDK6): dose-dependent inhibition
- caspase 8 cleavage (caspase 8): cleavage of caspase 8
- CDK1 protein level (CDK1): no dose-dependent inhibition
- apoptosis induction (early apoptosis population) (A549 cells [7]): increase in the portion of cells that entered the early apoptosis state
- necrosis (A549 cells [7]): no significant necrosis
- GI50 (eight renal cancer cells; [17]): 490 to 1750 nM
- GI50 (eight renal cancer cells; [18]): 1350 nM
- average fold increase compared to the potency of edelfosine, renal cancer (eight renal cancer cells; from average GI50): 18.5 fold
- inhibition at 10 µM ([8]; Homo sapiens, read-out: % growth inhibition (range) against H460, A549, HOP62, HOP92, and H522 cell lines, 10 µM): 88.5 to 114%
- GI50 [8, 19]: 1250 to 2170 nM
- GI50 [8, 20]: 1620 nM
- average fold increase compared to the potency of edelfosine, NSCLC ([8]; from average GI50): 15.5 fold
- BAX level (BAX): dose-dependent upregulation of BAX
- CDK4 protein level (CDK4): dose-dependent inhibition
- GI50 [9, 21]: 1590 to 2960 nM
- GI50 [9, 22]: 1910 nM
- average fold increase compared to the potency of edelfosine, colon cancer ([9]; from average GI50): 4 fold
- cyclin D1 protein level (cyclin D1): dose-dependent inhibition

SMILES: CCCCCCCCCCCCCCCCCCOc1ccccc1CC(=O)OCC[N+]1(C)CCCC1.[I-] [Compound 9]
- number of cell lines out of 58 inhibited by more than 50% (58 cancer cell lines): 43
- number of cell lines out of 58 inhibited by more than 100% (58 cancer cell lines): 3
- GI50 relative to cut-off, ACHN (ACHN): more than the applied cut-off value
- GI50 relative to cut-off, HCT15 (HCT15): outside the applied cut-off window
- GI50 [4, 12]: 1520 to 18900 nM
- GI50 [4, 13]: 6300 nM
- GI50 [5, 14]: 1260 to 2830 nM
- GI50 [5, 15]: 1820 nM
- GI50 (nine melanoma cell lines; read-out: GI50 range, melanoma): 1630 to 2820 nM
- GI50 (nine melanoma cell lines; [16]): 2070 nM
- GI50 [8, 19]: 1220 to 8220 nM
- GI50 [8, 20]: 2670 nM
- GI50 [9, 22]: 2170 nM
- GI50 relative to cut-off, UO31 (UO31): more than the applied cut-off value

SMILES: CCCCCCCCCCCCCCCCCCOCC(COP(=O)([O-])OCC[N+](C)(C)C)OC (centres unmarked) [edelfosine, reference compound]
- GI50 [10]: > 67200 nM
- GI50 [4, 12]: 6670 to 42300 nM
- GI50 [4, 13]: 25200 nM
- GI50 [5, 14]: 8750 to 58500 nM
- GI50 [5, 15]: 21400 nM
- GI50 [6]: > 53600 nM
- GI50 (nine melanoma cell lines; read-out: GI50 range, melanoma): 15400 to 98400 nM
- GI50 (nine melanoma cell lines; [16]): 38700 nM
- GI50 (COLO205): 2650 nM
- GI50 (eight renal cancer cells; [17]): 12100 to 72800 nM
- GI50 (eight renal cancer cells; [18]): 25000 nM
- GI50 [8, 19]: 7050 to 46800 nM
- GI50 [8, 20]: 25200 nM
- GI50 [9, 21]: 2380 to 14700 nM
- GI50 [9, 22]: 7800 nM
- GI50 (HCC2998): 2380 nM

SMILES: CCCCCCCCCCCCCCCCCCOc1ccccc1CC(=O)OCC[N+](CC)(CC)CC.[I-] [Compound 8]
- number of cell lines out of 58 inhibited by more than 50% (58 cancer cell lines): 49
- number of cell lines out of 58 inhibited by more than 100% (58 cancer cell lines): 10
- GI50 relative to cut-off, ACHN (ACHN): more than the applied cut-off value
- GI50 [10]: 1430 nM
- fold increase compared to the potency of edelfosine, breast cancer ([10]; from average GI50): ~47 fold
- GI50 relative to cut-off, HCT15 (HCT15): outside the applied cut-off window
- GI50 [4, 12]: 920 to 7580 nM
- GI50 [4, 13]: 2670 nM
- GI50 [5, 14]: 970 to 1620 nM
- GI50 [5, 15]: 1350 nM
- fold increase compared to the potency of edelfosine, CNS cancer ([5]; from average GI50): more than 15 fold
- GI50 (nine melanoma cell lines; read-out: GI50 range, melanoma): 880 to 1900 nM
- GI50 (nine melanoma cell lines; [16]): 1330 nM
- average fold increase compared to the potency of edelfosine, melanoma (nine melanoma cell lines; from average GI50): 29 fold
- average fold increase compared to the potency of edelfosine, leukemia [11]: 13 fold
- GI50 [8, 19]: 1100 to 4030 nM
- GI50 [8, 20]: 1800 nM
- GI50 [9, 21]: 1040 to 4390 nM
- GI50 [9, 22]: 1880 nM
- GI50 relative to cut-off, UO31 (UO31): more than the applied cut-off value

SMILES: CCCCCCCCCCCCCCCCCCOc1ccccc1CC(=O)OCC[N+]1(C)CCCCC1.[I-] [Compound 10]
- number of cell lines out of 58 inhibited by more than 50% (58 cancer cell lines): 31
- number of cell lines out of 58 inhibited by more than 100% (58 cancer cell lines): 6
- GI50 relative to cut-off, ACHN (ACHN): more than the applied cut-off value
- GI50 relative to cut-off, HCT15 (HCT15): outside the applied cut-off window
- GI50 [4, 12]: 1540 to 18200 nM
- GI50 [4, 13]: 6280 nM
- GI50 [5, 14]: 1390 to 2930 nM
- GI50 [5, 15]: 1920 nM
- GI50 (nine melanoma cell lines; read-out: GI50 range, melanoma): 1700 to 2790 nM
- GI50 (nine melanoma cell lines; [16]): 2070 nM
- GI50 [8, 19]: 1320 to 5780 nM
- GI50 [8, 20]: 2350 nM
- GI50 [9, 22]: 2160 nM
- GI50 relative to cut-off, UO31 (UO31): more than the applied cut-off value
